Assays:
Candida albicans [1] = assay: Antifungal activity against fluconazole-resistant Candida albicans 56452 after 48 hrs by broth microdilution method; type: functional; settings: Candida albicans, 56452, 48 h
In short: (§1)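 Modified CLSI M27-A2 broth microdilution. Yeast at (0.5−1) × 10^3 CFU/mL in MOPS-buffered RPMI 1640 was mixed 1:1 with peptide serially diluted in 0.2% BSA and incubated 48 h at 28 °C. Absorbance was read at 492 nm; MIC is the lowest concentration inhibiting 95% of growth. Triplicate, three biological replicates.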

Staphylococcus aureus [2] = assay: Bactericidal activity against Staphylococcus aureus ATCC 29213; type: functional; settings: read-out: MBC99.9
In short: (§2)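 Wells from the 24 h, 37 °C MHB microdilution plates (bacteria at a final (0.5−1) × 10^5 CFU/mL; peptide diluted in 0.2% BSA) were plated on agar and incubated overnight. MBC is the lowest concentration killing >99.9% of cells. Each test was reproduced at least 3 times.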

Escherichia coli [3] = assay: Antibacterial activity against Escherichia coli ATCC 25922 after 24 hrs; type: functional; settings: ATCC 25922, 24 h
In short: (§3)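 Broth microdilution. Mid-log bacteria in MHB at a final (0.5−1) × 10^5 CFU/mL were mixed with equal volumes of peptide serially diluted in 0.2% BSA. Plates were incubated 24 h at 37 °C and read at A492. MIC is the lowest concentration inhibiting 95% of growth. Each test was repeated at least 3 times.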

Escherichia coli [4] = assay: Antibacterial activity against Escherichia coli ATCC 25922 after 18 hrs in presence of FeCl3 by broth dilution method; type: functional; settings: ATCC 25922, 18 h
Candida tropicalis [5] = assay: Antifungal activity against Candida tropicalis cgmcc 2.1975 after 48 hrs by broth microdilution method; type: functional; settings: cgmcc 2.1975, 48 h
In short: (§4)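 Modified CLSI M27-A2 broth microdilution. Yeast were suspended in MOPS-buffered RPMI 1640 at a final (0.5−1) × 10^3 CFU/mL and mixed 1:1 with peptide serially diluted in 0.2% BSA. Plates were incubated 48 h at 28 °C and read at A492. MIC is the lowest concentration giving 95% inhibition. Run in triplicate with three biological replicates.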

Candida albicans [6] = assay: Fungicidal activity against fluconazole-resistant Candida albicans 17546 after 96 hrs; type: functional; settings: Candida albicans, 17546, 96 h; read-out: MFC99.9
In short: (§5)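 After the 48 h, 28 °C broth microdilution in MOPS-buffered RPMI 1640 (inoculum (0.5−1) × 10^3 CFU/mL), 50 μL from each well was plated on YM agar for a further 48 h at 28 °C. MFC is the lowest concentration killing at least 99.9% of cells. Triplicate, three biological replicates.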

Salmonella typhimurium = assay: Bactericidal activity against Salmonella typhimurium ATCC 14028; type: functional, Salmonella enterica subsp. enterica serovar Typhimurium; settings: Salmonella enterica, read-out: MBC99.9; in short: as §2
[7] = Bactericidal activity against Salmonella pullorum ATCC 7913; type: functional, Salmonella enterica subsp. enterica serovar Pullorum; settings: Salmonella enterica, read-out: MBC99.9; in short: as §2
Candida albicans [8] = assay: Fungicidal activity against Candida albicans SP3903 after 96 hrs; type: functional; settings: SP3903, 96 h, read-out: MFC99.9; in short: as §5
Candida albicans [9] = assay: Fungicidal activity against Candida albicans isolated from alveolar fluid after 96 hrs; type: functional; settings: read-out: MFC99.9; in short: as §5
Candida albicans [10] = assay: Antifungal activity against Candida albicans cgmcc 2.2086 in presence of CaCl2 by broth dilution method; type: functional
Candida parapsilosis [11] = assay: Fungicidal activity against Candida parapsilosis cgmcc 2.3989 after 96 hrs; type: functional; settings: Lodderomyces parapsilosis, cgmcc 2.3989, 96 h; read-out: MFC99.9
In short: (§6)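 Wells from the 48 h, 28 °C RPMI 1640/MOPS microdilution plates were plated on YM agar and incubated a further 48 h at 28 °C. MFC is the lowest concentration killing at least 99.9% of cells. Run in triplicate with three biological replicates.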

Candida albicans [12] = assay: Antifungal activity against Candida albicans cgmcc 2.2086 in presence of ZnCl2 by broth dilution method; type: functional
Candida albicans [13] = assay: Antifungal activity against Candida albicans 14936 after 48 hrs by broth microdilution method; type: functional; settings: Candida albicans, 14936, 48 h; in short: as §1
Pichia kudriavzevii = assay: Antifungal activity against Candida krusei cgmcc 2.1857 after 48 hrs by broth microdilution method; type: functional; settings: cgmcc 2.1857, 48 h; in short: as §4
Staphylococcus aureus [14] = assay: Antibacterial activity against Staphylococcus aureus ATCC 29213 after 24 hrs; type: functional; settings: ATCC 29213, 24 h
In short: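 Modified NCCLS broth microdilution. Mid-log bacteria at (0.5−1) × 10^5 CFU/mL in MHB were mixed 1:1 with peptide serially diluted in 0.2% BSA and incubated 24 h at 37 °C. Absorbance was read at 492 nm; MIC is the lowest concentration inhibiting 95% of growth. At least 3 repeats.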

Candida albicans [15] = assay: Fungicidal activity against Candida albicans SP3876 after 96 hrs; type: functional; settings: SP3876, 96 h, read-out: MFC99.9; in short: as §5
Candida albicans [16] = assay: Fungicidal activity against Candida albicans SP3902 after 96 hrs; type: functional; settings: SP3902, 96 h, read-out: MFC99.9; in short: as §5
Candida albicans [17] = assay: Fungicidal activity against fluconazole-resistant Candida albicans 56452 after 96 hrs; type: functional; settings: Candida albicans, 56452, 96 h; read-out: MFC99.9; in short: as §5
Candida albicans [18] = assay: Antifungal activity against Candida albicans cgmcc 2.2086 in presence of NH4Cl by broth dilution method; type: functional
Escherichia coli [19] = assay: Antibacterial activity against Escherichia coli 1005 after 24 hrs; type: functional; settings: Escherichia coli, 1005, 24 h; in short: as §3
Candida albicans [20] = assay: Fungicidal activity against Candida albicans SP3931 after 96 hrs; type: functional; settings: SP3931, 96 h, read-out: MFC99.9; in short: as §5
Escherichia coli [21] = assay: Antibacterial activity against Escherichia coli ATCC 25922 after 18 hrs in presence of KCl by broth dilution method; type: functional; settings: ATCC 25922, 18 h
Escherichia coli [22] = assay: Antibacterial activity against Escherichia coli ATCC 25922 after 18 hrs in presence of CaCl2 by broth dilution method; type: functional; settings: ATCC 25922, 18 h
Candida tropicalis [23] = assay: Fungicidal activity against Candida tropicalis cgmcc 2.1975 after 96 hrs; type: functional; settings: cgmcc 2.1975, 96 h, read-out: MFC99.9; in short: as §6
Candida albicans [24] = assay: Fungicidal activity against fluconazole-resistant Candida albicans 56214 after 96 hrs; type: functional; settings: Candida albicans, 56214, 96 h; read-out: MFC99.9; in short: as §5
Candida parapsilosis [25] = assay: Antifungal activity against Candida parapsilosis cgmcc 2.3989 after 48 hrs by broth microdilution method; type: functional; settings: Lodderomyces parapsilosis, cgmcc 2.3989, 48 h; in short: as §4
Candida albicans [26] = assay: Antifungal activity against Candida albicans cgmcc 2.2086 in presence of NaCl by broth dilution method; type: functional
Escherichia coli [27] = assay: Antibacterial activity against Escherichia coli ATCC 25922 after 18 hrs in presence of ZnCl2 by broth dilution method; type: functional; settings: ATCC 25922, 18 h
Candida albicans [28] = assay: Fungicidal activity against Candida albicans 14936 after 96 hrs; type: functional; settings: Candida albicans, 14936, 96 h; read-out: MFC99.9; in short: as §5
Candida albicans [29] = assay: Antifungal activity against Candida albicans isolated from alveolar fluid after 48 hrs by broth microdilution method; type: functional; in short: as §1

Substance | MIC95 (Candida albicans [1]) [µM] | MBC (Staphylococcus aureus [2]) [µM] | MIC95 (Escherichia coli [3]) [µM] | MIC (Escherichia coli [4]) [µM] | MIC95 (Candida tropicalis [5]) [µM] | MFC (Candida albicans [6]) [µM] | MBC (Salmonella typhimurium) [µM] | MBC [7] [µM] | MFC (Candida albicans [8]) [µM] | MFC (Candida albicans [9]) [µM] | MIC (Candida albicans [10]) [µM] | MFC (Candida parapsilosis [11]) [µM] | MIC (Candida albicans [12]) [µM] | MIC95 (Candida albicans [13]) [µM] | MIC95 (Pichia kudriavzevii) [µM] | MIC95 (Staphylococcus aureus [14]) [µM] | MFC (Candida albicans [15]) [µM] | MFC (Candida albicans [16]) [µM] | MFC (Candida albicans [17]) [µM] | MIC (Candida albicans [18]) [µM] | also measured
H-RWWRRWRRWWR-NH2 | 8 | 8 | 16 | 16 | 2 | 4 | 32 | 8 | 2 | 8 | 8 | 32 | 4 | 4 | 2 | 4 | 2 | 4 | 8 | 4 | MIC95 (Escherichia coli [19]): 8 µM; MFC (Candida albicans [20]): 16 µM; MIC (Escherichia coli [21]): 16 µM; MIC (Escherichia coli [22]): 32 µM; MFC (Candida tropicalis [23]): 4 µM; MFC (Candida albicans [24]): 8 µM; MIC95 (Candida parapsilosis [25]): 16 µM; MIC (Candida albicans [26]): 16 µM; MIC (Escherichia coli [27]): 16 µM; MFC (Candida albicans [28]): 4 µM; MIC95 (Candida albicans [29]): 4 µM
H-WWRRWRRWW-NH2 | 8 | 16 | 8 | 4 | 4 | 4 | 16 | 16 | 4 | 16 | 16 | 64 | 8 | 8 | 4 | 4 | 4 | 8 | 8 | 8 | MIC95 (Escherichia coli [19]): 4 µM; MFC (Candida albicans [20]): 32 µM; MIC (Escherichia coli [21]): 8 µM; MIC (Escherichia coli [22]): 32 µM; MFC (Candida tropicalis [23]): 8 µM; MFC (Candida albicans [24]): 8 µM; MIC95 (Candida parapsilosis [25]): 32 µM; MIC (Candida albicans [26]): 16 µM; MIC (Escherichia coli [27]): 16 µM; MFC (Candida albicans [28]): 8 µM; MIC95 (Candida albicans [29]): 8 µM

Reference: ChEMBL document CHEMBL4177755, “Combating Drug-Resistant Fungi with Novel Imperfectly Amphipathic Palindromic Peptides” (J Med Chem, 2018)
